Compound activity: PubChem, several laboratories
Rows were chosen to be rich in hits. Some 3.4% of all compounds tested hit in one or more screens of this group.
TMEM16A act: mouse TMEM16A channel activation, primary screen; Q8BHY3; HEK293 TMEM16A/YFP-H148Q/I152L, iodide quench fluorescence; active compounds read low; B-score at 10 µM; 0.3% of 340,000 active;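 active = fluorescence-ratio B-score plate-corrected deviation score at least 3 library SD below zero, with starting fluorescence score within 5 deviations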;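 also: channel opened by trigger with iodide after compound preincubation; score built on the fluorescence ratio of max minus min over baseline; more negative score means more quench and so TMEM16A activation or potentiation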
ANO1 block: blocks the mouse calcium-activated chloride channel TMEM16A; Q8BHY3; HEK293 TMEM16A/YFP iodide influx fluorescence, ionomycin; normalized B-score (activity score, 25-100; higher = stronger inhibition) at 10 µM; 1.2% of 310,000 active;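 active = ratio plate-corrected score three or more library SD toward inhibition, starting fluorescence score within five deviations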;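 also: score derived from kinetic fluorescence span divided by baseline fluorescence per well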
MIN6 prolif: inducers of beta-cell replication in MIN6 cells. MIN6 cells proliferation, ATPlite luminescence, 48 h; cells starved in 0.2% serum; 100% = growth in 10% serum. proliferation, % at 10 µM. 0.29% of 330,000 active;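 active = compounds whose signal lies at least 3.5 SD above the mean of all wells on their plate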;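 also: 0% = DMSO-treated cells in low-serum medium and 100% = 10% serum control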
HTR2A ag: agonists of mouse serotonin 5-HT2A receptor (HTR2A). AID 624169. P35363. 0.66% of 360,000 active. CHO-K1 mHTR2A beta-arrestin complementation, luminescence; percent of 30 µM serotonin response. activation, % at 7.6 µM;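 active = activation above a run cutoff, the mean activation of all tested compounds plus 3 SD, cut at about 14% in these data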;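 also: 0% = plate median of compound wells and 100% = 30 µM serotonin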
Target sequence (P35363 whole entry, looked up): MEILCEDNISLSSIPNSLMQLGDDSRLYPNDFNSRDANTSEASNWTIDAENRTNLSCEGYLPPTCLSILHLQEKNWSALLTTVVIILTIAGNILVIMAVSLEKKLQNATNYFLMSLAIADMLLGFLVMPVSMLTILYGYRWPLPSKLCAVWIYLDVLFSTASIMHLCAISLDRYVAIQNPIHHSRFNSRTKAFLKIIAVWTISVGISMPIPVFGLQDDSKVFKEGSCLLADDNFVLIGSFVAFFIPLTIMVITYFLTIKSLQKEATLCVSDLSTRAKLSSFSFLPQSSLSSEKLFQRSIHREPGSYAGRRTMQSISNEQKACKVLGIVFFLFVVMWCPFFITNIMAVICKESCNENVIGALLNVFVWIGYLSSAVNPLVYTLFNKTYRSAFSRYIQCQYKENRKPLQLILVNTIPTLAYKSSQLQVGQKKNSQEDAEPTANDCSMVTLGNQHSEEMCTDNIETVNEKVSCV
MC4R antag cAMP: human MC4R antagonism in cAMP assay. 0.48% of 360,000 active. inhibition, % at 6.5 µM. AID 540295. P32245. MC4R-expressing cells, MTII-stimulated cAMP, LANCE TR-FRET;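 active = inhibition above its plate's cutoff, the mean of tested wells on that plate plus 3 SD, cut at about 29% in these data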;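 also: 0% = Melanotan II alone and 100% = Melanotan II plus saturating MCL0020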
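System: U2OS-MC4R stable cell line; Technique: Eu-cAMP/anti-cAMP TR-FRET, emission 671 nm; Repeats: single well per compound; Also added: Melanotan II; Dosing: one concentration, 6.5 µM nominal; Schedule: 30-min compound, 1-h challenge, 1-h detection, room temperature.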
MC4R barr agon: agonists of human melanocortin 4 receptor (MC4R) beta-arrestin | P32245 | U2OS MC4R beta-arrestin complementation, luminescence; percent of melanotan II response, DMSO zero | activation, % at 8.9 µM | 0.98% of 360,000 active;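 active = activation above a per-plate cutoff, the mean activation of sample wells on that plate plus 3 SD, cut at about 8% in these data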
The depositor's hits bear a star; i = inactive; · = not tested or not shown.

SMILES | TMEM16A act | ANO1 block | MIN6 prolif | HTR2A ag | MC4R antag cAMP | MC4R barr agon
CC1(C)Cc2ccccc2-c2nnc(SCC(=O)N3CCN(c4ccccc4)CC3)n21 | i | 25* | 2 | 2 | 12 | 2
O=C(OCc1ccc(Br)cc1)c1cnc(Cl)c(Cl)c1 | i | i | 0 | 0 | 33* | -2
CCOc1cc(C)c(S(=O)(=O)Nc2ccc(F)cc2)cc1C | i | i | -6 | 6 | 20 | 16*
COc1ccc(CC(=O)n2nc(-c3ccccc3)nc2NCc2ccco2)cc1 | i | i | -1 | -2 | 9 | 0
CC(=O)OC1COC(OC2C(O)C(C)OC(OC3C(OC4CCC5(C)C(CCC6(C)C5CC=C5C7CC(C)(C)CCC7(C(=O)O)CCC56C)C4(C)CO)OCC(O)C3O)C2O)C(O)C1OC(C)=O (stereo unspecified) | · | 100* | -5 | · | · | ·
Oc1c(Br)cc(Br)c(/C=N/n2c(-c3ccccc3)n[nH]c2=S)c1Br | i | 100* | -4 | -1 | -2 | -2
CCOC(=O)C1=C(C)Nc2ccccc2N=C1NC(=O)C1CCN(C(=O)c2ccccc2C)CC1 | i | · | -1 | 2 | 16 | 0
COCC1CCN(C(=O)c2cc(COc3ccc(-n4cncn4)cc3)on2)CC1 | i | i | -4 | 3 | -2 | -2
O=C(CCC1CCN(C(=O)CC2=CCCCC2)CC1)NCc1ccc(F)cc1 | · | · | · | -8 | 15 | 1
COc1ccc2c(c1)CCC(=O)[C@H](O)C[C@H](c1ccccc1)OC2=O | · | · | · | 4 | · | ·
N#Cc1c(Cl)cccc1N1CCSCC1 | · | · | · | 0 | · | ·
O=[N+]([O-])c1nn(-c2ccccc2)[n+]([O-])c1N1CCN(c2ccccc2F)CC1 | i | i | -3 | 5 | -5 | 9.3*
CC(c1nccs1)N(C)C(=O)c1cn(Cc2cccc3ccccc23)nn1 (stereo unspecified) | i | i | 7 | -2 | -2 | -1
Cc1c(C(=O)Nc2nc3ccccc3[nH]2)oc2ccc(Br)cc12 | -4.6* | i | -5 | 4 | 17 | -2
O=C(NC1CCCC1)C(C1CC1)n1c(-c2ccncc2)nc2ccccc21 (stereo unspecified) | · | · | · | 1 | · | ·
Cc1cccc(-n2ncc3c(N4CC(C)CC(C)C4)ncnc32)c1 (stereo unspecified) | i | i | -6 | 6 | -2 | 8.4*
Cc1ccc2c(C)c(C(=O)Nc3ccc(S(=O)(=O)Nc4onc(C)c4C)cc3)oc2c1 | i | i | -6 | 7 | 9 | -2
NS(=O)(=O)c1ccc(NC(=S)NCCc2ccccc2)cc1 | i | i | -2 | -3 | -2 | -1
CC(C)Cn1nc(NC(=O)C2CCCO2)c2cc3ccccc3nc21 (stereo unspecified) | i | i | 6.5* | 5 | 0 | -2
COC(=O)c1sccc1NC(=O)Nc1ccc(C)c(C)c1 | i | i | -3 | -3 | 5 | -1
COc1ccc(-c2sc3ccccc3c2C#CCO)cc1 | i | 25* | -6 | -3 | -4 | 1
O=C1C=C(c2c(O)ccc3ccccc23)c2ccccc2C1=O | i | · | · | 15* | 11 | 4
N#Cc1ccc(C2=NC(C(F)(F)F)(C(F)(F)F)c3c(n(Cc4ccco4)c(=O)[nH]c3=O)N2)cc1 | i | 100* | -4 | -1 | 4 | -3
COc1ccccc1NC(=O)COc1ccc(/C=N/NC(=O)CSCc2cc(C)cc(C)c2)cc1 | i | i | -1 | 1 | -1 | 0
O=C(c1ccc(Cl)cc1)c1cnc(Nc2ccccc2Cl)s1 | i | i | -5 | -2 | 7 | 9.9*
O=C(Nc1cc(C(F)(F)F)ccc1Cl)C1CCN(c2nnc(-n3cccc3)s2)CC1 | i | · | · | 3 | 2 | 8.6*
CSC(=Nc1ccccc1)N=C(SCc1ccccc1)N(C)C | -13* | · | · | -4 | 15 | 6
COc1ccccc1CC(=O)Nc1cc2oc3ccccc3c2cc1OC | i | i | -2 | 1 | 25 | 5
